# Data: ChEMBL document CHEMBL1158708, “Cerylimycins [corrected] A and B: antibacterial triterpenes from the new species Tricholoma sp. AU1” (J Nat Prod, 2005)
# Assays:
# Klebsiella pneumoniae = assay: Antimicrobial activity against Klebsiella pneumoniae after 18 hrs; format: functional, organism-based
# Summary of the method: (§1)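 Strains grown on Mueller-Hinton agar, then in Mueller-Hinton broth with CaCl₂/MgCl₂ at 37 °C for 18 h. Serially diluted (K. pneumoniae and P. aeruginosa 10^-6, S. aureus 10^-8, S. pneumoniae 10^-4, as cfu/mL) and equilibrated 30 min at 37 °C. Incubated with samples, shaken at 37 °C and 60% humidity for 18 h. Read at OD650. Streptomycin 50 μg/mL control wells.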
# Pseudomonas aeruginosa = assay: Antimicrobial activity against Pseudomonas aeruginosa after 18 hrs; format: functional, organism-based; summary of the method: as §1
# Staphylococcus aureus = assay: Antimicrobial activity against Staphylococcus aureus after 18 hrs; format: functional, organism-based; summary of the method: as §1
# Streptococcus pneumoniae = assay: Antimicrobial activity against Streptococcus pneumoniae after 18 hrs; format: functional, organism-based; summary of the method: as §1
# THP-1 = assay: Cytotoxicity against human THP1 cells after 72 hrs by WST-1 assay; format: cell-based; conditions: THP-1, 72 h
# Summary of the method: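 THP-1 cells kept in RPMI 1640 with 10% FBS, 2 mM L-glutamine, penicillin/streptomycin and 10 μM 2-mercaptoethanol at 37 °C, 5% CO₂. Seeded at 2.5 × 10⁴ cells/well and exposed to samples at 250 μg/mL final for 72 h. WST-1 added for 1–2 h, absorbance read at 450 nm. Controls were 10 μM camptothecin and 0.1% DMSO.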
IC50 (Klebsiella pneumoniae),IC50 (Pseudomonas aeruginosa),IC50 (Staphylococcus aureus),IC50 (Streptococcus pneumoniae),SMILES,IC50 (THP-1)
> 473 µM,> 473 µM,12 µM,6 µM,C=C1CC[C@H]2C(C)(C)[C@H](O)CC[C@]2(C)[C@@H]1C[C@@H]1CCC(=C)[C@H](CC/C(C)=C/CO)[C@@]1(C)C(=O)O [TRICHOMYCIN B],640 µM
> 500 µM,> 500 µM,12 µM,5 µM,C=C1CC[C@H]2C(C)(C)[C@H](O)CC[C@]2(C)[C@@H]1C[C@@H]1CCC(=C)[C@H](CC/C(C)=C/COC=O)[C@@]1(C)C(=O)O [TRICHOMYCIN A],> 1000 µM
